KCNK3 inh: human KCNK3 channel inhibition, primary screen; O14649; CHO-KCNK3 thallium flux, FluxOR fluorescence; stronger effect = lower value; AID 602410; B-score at 10 µM; 340,000 compounds, 0.84% hits;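 active = B-score under library mean minus 4 SD, starting fluorescence ratio at most library mean plus 5 SD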;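 note: more negative B-score means stronger inhibition of thallium flux through KCNK3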
KCNQ1 block: human KCNQ1 channel inhibition. CHO-K1 KCNQ1, FluxOR thallium flux fluorescence; stronger effect = higher value. 310,000 compounds, 1.3% hits. P51787. B-score at 10 µM;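 active = compounds whose thallium flux B-score, printed positive for inhibition, exceeds three library SD while starting fluorescence stays within three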;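 note: channel opened by potassium depolarization with thallium stimulus after 20 min compound exposure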
Kir21 block: blocks the mouse Kir2.1 inward-rectifier potassium channel. HEK293-Kir2.1, FluxOR thallium flux fluorescence; stronger effect = lower value. B-score at 10 µM. 310,000 compounds, 0.85% hits;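 active = fluorescence ratio B-score at or below minus 3 SD of library scores, with starting-brightness B-score within 2 SD, cut at about -4.2 in these data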;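 note: channel flux triggered by added potassium and thallium sulfate stimulus; B-score of peak minus minimum fluorescence over baseline after thallium stimulus; more negative B-score means stronger Kir2.1 block with less thallium influx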
KCNQ1 pot: potentiators or activators of human KCNQ1 potassium channel | P51787 | CHO-K1 KCNQ1, thallium flux FluxOR fluorescence; stronger effect = higher value | B-score at 10 µM | 310,000 compounds, 0.35% hits | AID 2648;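 active = fluorescence ratio B-score, a plate-corrected score, at least three library SD, with initial intensity B-score within 5 SD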
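Material: CHO-K1 cells stably expressing KCNQ1. Medium: assay buffer for compound exposure, DMSO matched across wells. Reagent: K+/Tl+ depolarizing stimulus. Compound dosing: single-concentration screen. Times: 37 °C overnight plating, 90-min dark dye load, 20-min compound pretreatment. Technique: FluxOR Tl+ flux fluorescence.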
hERG rescue: shields human hERG channel from block by proarrhythmic agents | 310,000 compounds, 0.51% hits | Q12809 | activation (rescue from dofetilide block), less the hit threshold, % at 10 µM | AID 1511 | CHO-hERG, FluxOR thallium flux, dofetilide IC70 present;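 active = activation above the mean of controls blocked by dofetilide plus 5 SD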;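 note: thallium influx through hERG after potassium depolarization seen as dye fluorescence rise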
KCNK9 block: blocks the human KCNK9 two-pore domain potassium channel | 310,000 compounds, 1.2% hits | HEK293 KCNK9, FluxOR thallium flux fluorescence; stronger effect = lower value | B-score at 10 µM;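 active = ratio B-score over 3 SD below the library mean, with starting fluorescence within 5 SD of its mean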;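 note: negative B-score means less thallium flux so channel inhibition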
Target sequence (Q9NPC2 whole entry, looked up, the tested form may be a part): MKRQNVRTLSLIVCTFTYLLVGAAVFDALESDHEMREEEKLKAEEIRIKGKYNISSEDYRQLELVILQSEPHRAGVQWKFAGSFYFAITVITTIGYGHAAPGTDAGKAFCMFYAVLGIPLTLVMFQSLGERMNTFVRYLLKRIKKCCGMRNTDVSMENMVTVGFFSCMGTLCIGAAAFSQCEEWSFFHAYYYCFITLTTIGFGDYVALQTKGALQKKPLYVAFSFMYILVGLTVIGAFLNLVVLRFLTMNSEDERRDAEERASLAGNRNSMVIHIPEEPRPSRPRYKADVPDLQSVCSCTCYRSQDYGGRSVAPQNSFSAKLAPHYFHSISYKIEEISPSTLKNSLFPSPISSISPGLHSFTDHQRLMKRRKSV
Of the large screens only hits and unclear results are named; the others gave an inactive call. Compounds with a hit are over-represented: about 3.7% of the library has one in this group of screens.

COc1ccccc1-c1cc(C(=O)N2CCc3ccccc3C2)c2ccccc2n1	none (no result: KCNK3 inh)
COc1ccc2c(/C=C/c3cc[n+](C)cc3)c[nH]c2c1	none
CN(Cc1nc(-c2cccnc2)no1)S(=O)(=O)c1ccc2ccccc2c1	Kir21 block -4.8
CCOc1ccccc1NC(=O)CCS(=O)(=O)c1ccc(Br)cc1	none
CC1CCCCC1NC(=O)COC(=O)c1c2c(nc3ccccc13)/C(=C\c1ccco1)CC2 (stereo unspecified)	KCNK3 inh -11 (no result: KCNQ1 block, Kir21 block, KCNQ1 pot, hERG rescue, KCNK9 block)
CCN1CCSc2ccc(C(=O)NCc3ccccc3C)cc21	none
CCn1c(=NC(=O)c2ccc(N3C(=O)CCC3=O)cc2)sc2c(OC)ccc(OC)c21	none
CN(C)CCCOc1ccc2c(c1)Sc1ccccc1CC2=O	Kir21 block -4.2
CN(C)CCCN(C(=O)c1ccc(Br)s1)c1nc2cc3c(cc2s1)OCCO3	Kir21 block -7.83
C=CC[n+]1c(C)csc1Nc1ccc(C)cc1	none
CCN1CCN(CCCOc2ccc(-c3ccccc3)cc2)CC1	Kir21 block -4.7 (no result: KCNK3 inh)
CS(=O)(=O)/C(C#N)=C\c1cnc(S(=O)(=O)c2ccccc2)s1	none (no result: KCNK3 inh)
O=C(CC(=O)c1ccccn1)c1ccccc1	none (no result: KCNQ1 block, Kir21 block, KCNQ1 pot, hERG rescue, KCNK9 block)
COc1ccc2sc(C)[n+](C)c2c1	hERG rescue 4.6
O=C(/C=C/c1cccc([N+](=O)[O-])c1)NCCSCc1ccc(Cl)cc1Cl	KCNK9 block -14
COc1ccc(C2(c3ccc(OC)cc3)NC(=O)N(CC(=O)NCC(C)c3ccccc3)C2=O)cc1 (stereo unspecified)	none (no result: KCNQ1 block, Kir21 block, KCNQ1 pot, hERG rescue, KCNK9 block)
Cc1occc1C(=O)NNC(=S)NC(=O)COc1ccc(Cl)cc1Cl	KCNQ1 pot 75, hERG rescue 61.8
O=C(c1ccc2c(=O)n3c(nc2c1)CCC3)N1CCCSC1=Nc1ccccc1	none
Cc1ccc(S(=O)(=O)n2nccc2-c2c(-c3ccccc3)noc2C)cc1	KCNK9 block -7.25
CC(=O)N/C(=N\c1nc(C)cc(C)n1)Nc1ccccc1Cl	none
COc1ccc(CCN2CC34C=CC(O3)C(C(=O)NCc3ccccc3Cl)C4C2=O)cc1OC (stereo unspecified)	hERG rescue 4.7
Cc1ccc(S(=O)(=O)N2CCC(C(=O)Nc3ccc(S(=O)(=O)N4CCCC4)cc3)CC2)cc1C	none
N#C/C(=C\c1cccnc1)C(=O)Nc1cccc2ccccc12	Kir21 block -4.5
CCOC(=O)Nc1csnn1	none
COc1cc(C2c3c(oc4ccccc4c3=O)C(=O)N2c2ccc(C)cn2)ccc1O (stereo unspecified)	none
CCOc1ccccc1OCCN1CCCC1	none
CCC1(c2ccc(Cl)cc2)NC(=S)N(c2ccc(C)cc2)N1 (stereo unspecified)	KCNQ1 pot 68, hERG rescue 37.6
NC(=O)c1ccc(SCC(=O)OCC(=O)NC2CCCCCCC2)c([N+](=O)[O-])c1	none (no result: KCNQ1 block, Kir21 block, KCNQ1 pot, hERG rescue, KCNK9 block)
CC(C)(C)c1ccc(OC(=O)c2cccnc2)cc1	Kir21 block -4.45
CCOC(=O)c1oc2ccccc2c1NC(=O)c1ccc2c(c1)OCO2	none
CCC(=O)N1N=C(c2cccs2)CC1c1ccc(C)cc1 (stereo unspecified)	hERG rescue 5.1
O=C(Cc1ccc(F)cc1)Nc1ccccc1Sc1ccccc1	Kir21 block -6.3
O=C(O)c1cc(Cl)c2ccccc2c1O	KCNQ1 block 6
O=C(COc1ccc(-c2ccccc2)cc1)N/N=C/c1cc(O)ccc1Br	KCNQ1 block 11
COCCOC(=O)C1=C(C)NC(=O)NC1c1ccc(-c2cc(Cl)ccc2Cl)o1 (stereo unspecified)	none
CCCNC(=S)Nc1cccc(C(F)(F)F)c1	none
Cc1ccc(S(=O)(=O)NCCC(=O)Nc2ncccc2O)cc1C	none
COC(=O)CCCC(=O)N1CCCC(C(=O)c2ccccc2SC)C1 (stereo unspecified)	none
O=C(COC(=O)c1ncc(Cl)c(Cl)c1Cl)Nc1ccccc1OC(F)F	none
Cc1oc2c(cc(NS(=O)(=O)c3ccc(C(C)C)cc3)c3ccccc32)c1C(=O)O	KCNQ1 block 9
Cc1cccc(N2CCN(C(=O)c3cc(COc4ccc(F)c(F)c4)on3)CC2)n1	none
CCN(CC(=O)NCc1ccc(Cl)cc1)C(=O)c1cccc(S(=O)(=O)Nc2ccc(OC)cc2)c1	none
CCCOc1ccc(/C=C/C(=O)Nc2ccc([N+](=O)[O-])cc2)cc1	KCNQ1 block 7
COc1ccc(Cl)cc1NC(=O)C(C)OC(=O)Cn1cc(C(F)(F)F)ccc1=O (stereo unspecified)	none (no result: KCNQ1 block, Kir21 block, KCNQ1 pot, hERG rescue, KCNK9 block)
C[C@H](CO)N1C[C@H](C)[C@@H](CN(C)Cc2ccncc2)Oc2c(NC(=O)Cc3ccccc3)cccc2C1=O	KCNK3 inh -10.6 (no result: KCNQ1 block, Kir21 block, KCNQ1 pot, hERG rescue, KCNK9 block)
CCN1C(=O)[C@H]2[C@@H](c3ccc(-c4ccc(OC)cc4)c(OC)c3)N3CCCC[C@@]3(C(=O)OC)[C@H]2C1=O	none
COc1ccc(Cl)cc1NC(=O)COC(=O)CCc1cc(OC)c(OC)c(OC)c1	Kir21 block -4.9
CC(=O)Nc1cccc(-c2nnc(-c3ccccc3)o2)c1	none
COc1ccc(CCNC(=S)N2CCN(S(=O)(=O)c3ccccc3F)CC2)cc1	none
Cc1cc2c(cc1S(=O)(=O)N(C)Cc1ccccc1)n(C)c(=O)c(=O)n2C	none
C=CCn1c(-c2ccc([N+](=O)[O-])cc2)n[nH]c1=S	none
CC(C)c1ccc(S(=O)(=O)N2CCN(C(=O)Cc3ccsc3)CC2)cc1	none
CCCN1C=CC(=C/C=C(\C#N)C(=O)OCC)C=C1	KCNQ1 block 12 (no result: KCNK3 inh)
C[C@H](CO)N1C[C@H](C)[C@@H](CN(C)Cc2ccccc2)Oc2c(NC(=O)Cc3ccccc3)cccc2C1=O	none (no result: KCNQ1 block, Kir21 block, KCNQ1 pot, hERG rescue, KCNK9 block)
O=c1[nH]c(/C(=N\O)c2ccccc2)no1	KCNK9 block -7.2
CCCCOC(=O)c1ccc(NC(=S)NC(=O)c2c(Br)c(C)nn2C)cc1	none
CCN1CC(c2ccccc2)C(c2ccc(Cl)cc2)=N1 (stereo unspecified)	KCNK9 block -7.04
O=C(Nc1ccccc1Sc1ccccc1)c1ccccc1	KCNK9 block -7.7
c1ccc(CSc2nnc(-c3cccs3)n2Cc2ccco2)cc1	Kir21 block -7.74
C[C@@H](C(=O)N1CCN(Cc2ccc3c(c2)OCO3)CC1)n1nnc2ccccc2c1=O	none
